In ChEMBL document CHEMBL1629506, “Design, synthesis and structure-activity relationship study of novel pyrazole-based heterocycles as potential antitumor agents” (Eur J Med Chem, 2010):

Legend:
[1] = system: T47D; assay: Growth inhibition of human T47D cells after 48 hrs by sulforhodamine B assay; format: functional
Method in brief: (§1)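 Cells were plated at 5000–40,000 cells/well, depending on doubling time, and preincubated 24 h at 37 °C in 5% CO2. Time-zero plates were TCA-fixed at drug addition. Compounds were dissolved in DMSO and tested at five concentrations (10-fold or ½-log dilutions) for 48 h. Cells were fixed with cold TCA, stained with 0.4% sulforhodamine B and read at 515 nm. GI50 was taken as the concentration giving 50% growth.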

[2] = system: Rattus norvegicus; assay: Antiestrogenic activity in Sprague-Dawley rat assessed as reduction in estradiol induced uterine weight upto 0.06 ug, po after 8 days; format: functional; parameters: scale not given: the % may be the effect or the level left
Method in brief: (§2)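 Immature ovariectomized female Sprague-Dawley rats (~55 g), groups of 12. Estradiol 0.03–0.05 given s.c. daily for 7 days, with test compound or letrozole reference at various doses up to 0.06 per animal, given orally in 0.5% carboxymethylcellulose. Controls received estradiol alone. Uterine weights were taken on day 8 and group means expressed as % reduction versus estradiol-only controls. Potency was taken relative to letrozole.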

[3] = system: NCI/ADR-RES; assay: Growth inhibition of human NCI/ADR-RES cells after 48 hrs by sulforhodamine B assay; format: functional; method in brief: as §1
[4] = system: OVCAR-4; assay: Growth inhibition of human OVCAR4 cells after 48 hrs by sulforhodamine B assay; format: functional; settings: OVCAR-4, 48 h; method in brief: as §1
[5] = system: OVCAR-8; assay: Growth inhibition of human OVCAR8 cells after 48 hrs by sulforhodamine B assay; format: functional; settings: OVCAR-8, 48 h; method in brief: as §1
[6] = system: SK-OV-3; assay: Growth inhibition of human SKOV3 cells after 48 hrs by sulforhodamine B assay; format: functional; settings: SK-OV-3, 48 h; method in brief: as §1
[7] = system: MDA-MB-231; assay: Growth inhibition of human MDA-MB-231cells after 48 hrs by sulforhodamine B assay; format: functional; settings: MDA-MB-231, 48 h; method in brief: as §1
[8] = system: IGROV-1; assay: Growth inhibition of human IGROV1 cells after 48 hrs by sulforhodamine B assay; format: functional; settings: IGROV-1, 48 h; method in brief: as §1
[9] = system: MDA-MB-435; assay: Growth inhibition of human MDA-MB-435 cells after 48 hrs by sulforhodamine B assay; format: functional; settings: MDA-MB-435, 48 h; method in brief: as §1
[10] = system: MDA-N; assay: Growth inhibition of human MDA-N cells after 48 hrs by sulforhodamine B assay; format: functional; method in brief: as §1
[11] = system: BT-549; assay: Growth inhibition of human BT549 cells after 48 hrs by sulforhodamine B assay; format: functional; settings: BT-549, 48 h; method in brief: as §1
[12] = system: OVCAR-5; assay: Growth inhibition of human OVCAR5 cells after 48 hrs by sulforhodamine B assay; format: functional; settings: OVCAR-5, 48 h; method in brief: as §1
[13] = Growth inhibition of human Hs 578T cells after 48 hrs by sulforhodamine B assay; format: functional; method in brief: as §1
[14] = system: OVCAR-3; assay: Growth inhibition of human OVCAR3 cells after 48 hrs by sulforhodamine B assay; format: functional; settings: OVCAR-3, 48 h; method in brief: as §1
[15] = system: MCF7; assay: Growth inhibition of human MCF7 cells after 48 hrs by sulforhodamine B assay; format: functional; settings: MCF7, 48 h; method in brief: as §1
[16] = system: Rattus norvegicus; assay: Antiestrogenic activity in Sprague-Dawley rat assessed as reduction in estradiol induced uterine weight 0.06 ug, po after 8 days relative to letrozole; format: functional; method in brief: as §2
[17] = Acute toxicity in mouse after 24 hrs; format: organism-based; settings: in vivo
Method in brief: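 Adult mice of both sexes, acclimatized 1 week (12 h light/dark, 21–23 °C), fasted 12 h before dosing. 30 mice in 6 groups of 5 each got a single oral gavage dose, at different dose levels, of a fine-powder aqueous suspension. LD50 was determined, with values as group means of five mice.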

Row | Compound | GI50 [1] [µM] | Activity [2] [%] | GI50 [3] [µM] | GI50 [4] [µM] | GI50 [5] [µM] | GI50 [6] [µM] | GI50 [7] [µM] | GI50 [8] [µM] | GI50 [9] [µM] | GI50 [10] [µM] | GI50 [11] [µM] | GI50 [12] [µM] | GI50 [13] [µM] | GI50 [14] [µM] | GI50 [15] [µM] | potency ratio vs letrozole [16] | LD50 at 24 h [17] [mg/kg]
1 | N#Cc1c(-c2nnc(-c3ccccc3)c3cn(-c4ccccc4)nc23)nn(-c2ccccc2)c1-c1ccccc1 | 21.8 | 32.59 | > 100 | 63 | 68 | 32.8 | 8.84 | 94.8 | 31.8 | 31.2 | 21.8 | > 100 | 31.8 | 93.8 | 9.53 |  | 
2 | N#Cc1c(-c2nnc(-c3ccccc3)c3nn(-c4ccc(Cl)cc4)cc23)nn(-c2ccccc2)c1-c1ccccc1 | 38 |  | 2.28 | 5.49 | 9.23 | > 100 | 6.42 | 93.4 | 23.8 | 63.8 | 38.8 | 8.94 | 16.8 | > 100 | 43.8 |  | 
3 | CN(C)/C=C/C(=O)c1nn(-c2ccccc2)c(-c2ccccc2)c1C#N | 30.2 | 41.98 | 90.6 | 63.8 | 75.8 | 23.8 | 50.4 | 98 | > 100 | 45.4 | 31.1 | > 100 | > 100 | 98.8 | 39.8 | 1.93 | 232
4 | Cc1nnc(-c2nn(-c3ccccc3)c(-c3ccccc3)c2C#N)c2cn(-c3ccccc3)nc12 | 9.14 | 23.97 | > 100 | 56.4 | > 100 | 36.8 | > 100 | 92 | > 100 | 38.4 | 96.8 | > 100 | 1.39 | 96.8 | 8.46 | 1.1 | 32.5
5 | CCOC(=O)c1nn(-c2ccccc2)cc1C(=O)c1nn(-c2ccccc2)c(-c2ccccc2)c1C#N | > 100 | 23.98 | > 100 | > 100 | > 100 |  |  | > 100 | > 100 | 38.4 | 31.8 |  |  |  | 5.49 | 1.1 | 122
6 | CCOC(=O)c1nn(-c2ccc(Cl)cc2)cc1C(=O)c1nn(-c2ccccc2)c(-c2ccccc2)c1C#N | > 100 | 34.86 | > 100 | 45.8 | 65.8 | 30.8 | > 100 | 93.2 | 71.8 | 62.3 | 39.8 | 61.2 | 65 | > 100 | > 100 | 1.61 | 143
7 | CCOC(=O)c1nn(-c2ccc(C)cc2)cc1C(=O)c1nn(-c2ccccc2)c(-c2ccccc2)c1C#N | > 100 | 42.83 | > 100 | 5.46 | 9.18 | > 100 | > 100 | 94.8 | > 100 | > 100 | > 100 | > 100 | > 100 | 91.8 | > 100 | 1.96 | 274
8 | N#Cc1c(-c2nnc(O)c3nn(-c4ccccc4)cc23)nn(-c2ccccc2)c1-c1ccccc1 | 2.95 | 32.86 | 2.76 | 26.4 | 61.5 | 36.8 | 6.21 | 92.2 | 21.8 | 13.8 | 44.8 | 61.8 | 46.8 | > 100 | > 100 | 1.51 | 114
9 | N#Cc1c(-c2nnc(O)c3nn(-c4ccc(Cl)cc4)cc23)nn(-c2ccccc2)c1-c1ccccc1 | > 100 | 23.76 | > 100 | 4.38 | 3.23 | 30.8 | > 100 | 91.3 | > 100 | > 100 | > 100 | 32.8 | > 100 | 33.4 | > 100 | 1.09 | 322
10 | N#Cc1c(C(=O)c2cn(-c3ccc(Cl)cc3)nc2C(=O)Nc2ccccc2)nn(-c2ccccc2)c1-c1ccccc1 | 33 | 34.87 | > 100 | 28.4 | > 100 | 9.42 | > 100 | 99.5 | 2.03 | > 100 | 11.8 | > 100 | 8.84 | 23.8 | > 100 | 1.61 | 101
11 | Cc1ccc(-n2cc(C(=O)c3nn(-c4ccccc4)c(-c4ccccc4)c3C#N)c(C(=O)Nc3ccccc3)n2)cc1 | 30.8 | 34.65 | 2.48 | 7.56 | 9.52 | 9.42 | 6.27 | 16.6 | 2.23 | 5.49 | > 100 | 9.72 | 63.2 | 7.66 | 34.4 | 1.6 | 122
12 | N#Cc1c(C(=O)c2cn(-c3ccccc3)nc2-c2ccccc2)nn(-c2ccccc2)c1-c1ccccc1 | 28 | 23.54 | 98 | 5.49 | 9.83 | > 100 | 49.8 | > 100 | 61 | 3.36 | 1.12 | 6.23 | > 100 | 4.94 | 33.3 | 1.08 | 122
13 | Cc1ccc(-n2cc(C(=O)c3nn(-c4ccccc4)c(-c4ccccc4)c3C#N)c(C(=O)c3nn(-c4ccccc4)c(-c4ccccc4)c3C#N)n2)cc1 | 25.7 | 32.43 | > 100 | 30.4 | 20.3 | 38.8 | > 100 | 0.022 | > 100 | 26.8 | 2.47 | 36.8 | 37.4 | 99.8 | 0.061 | 1.49 | 211
14 | N#Cc1c(-c2nnc(-c3nn(-c4ccccc4)c(-c4ccccc4)c3C#N)c3nn(-c4ccccc4)cc23)nn(-c2ccccc2)c1-c1ccccc1 | 81 | 34.87 | 24.5 | 7.46 | 9.82 | 5.72 | 52.4 | 13.3 | > 100 | > 100 | 11.8 | 9.12 | 94.4 | 7.26 | 17.8 | 1.61 | 222
15 | N#Cc1c(-c2nnc(-c3nn(-c4ccccc4)c(-c4ccccc4)c3C#N)c3nn(-c4ccc(Cl)cc4)cc23)nn(-c2ccccc2)c1-c1ccccc1 | 16 | 43.41 | 7.46 | 43.8 | 61.8 | 36.8 | 7.9 | 98 | 9.2 | 2.26 | 1.02 | > 100 | 9.72 | 95.8 | 9.42 | 2 | 112
